The source of these data is article PMC8320615 (Current Research in Toxicology, 2021).

Where two headings read alike, the source gives them in different places.

Series [1] has as its system HK-2 cells. The series is described as follows: MTT cytotoxicity on HK-2 cells in HK-2/HepaRG co-culture. It counts as cell-based. The following applies: co-culture; for IC50: MTT. In outline:
(§1)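 HK-2 (RPMI-1640) and HepaRG (William's E plus Tox supplement), passages 10–15, seeded together in IdMOC plates and allowed 4 h at 37 °C, 5% CO2. Test compound at several concentrations, DMSO ≤0.5% final, for 24 h and 48 h; MTT read-out. Triptolide positive control: 10 μmol/L for HK-2, 25 μmol/L for HepaRG. IC50 by nonlinear regression; mean ± SD. 48 h IC50 under 100 μM scored toxic.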

The subject of another series is HepaRG cells. The series is described as follows: MTT cytotoxicity on HepaRG cells in HK-2/HepaRG co-culture. It counts as cell-based. The following applies: co-culture; for IC50: MTT; for effect on viability of HepaRG cells (in words): per Table 3. Summed up: as §1
A short description of series [2]: MTT cytotoxicity on HK-2 cells in HK-2/HepaRG co-culture. Format: cell-based. The following applies: human; for IC50 at 24 h / IC50 at 48 h: HK-2 cells in co-culture with HepaRG cells (IdMOC plates). Summed up: as §1
Series [3] is described as follows: MTT cytotoxicity on HepaRG cells in HK-2/HepaRG co-culture. It counts as cell-based. The conditions noted are these: human; for IC50 at 24 h / IC50 at 48 h: HepaRG cells in co-culture with HK-2 cells (IdMOC plates). In outline: as §1
For series [4] the following is noted: reported in the literature ref Wang et al., 2009; cited from earlier work.
The method of series [5] in brief:
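Liver call by software prediction over five injury markers (AlkPhos, GGT, LDH, SGOT, SGPT), positive when three are positive. Kidney call by a self-built QSAR classifier (accuracy 76.7%) giving positive/negative. In vitro, 48 h MTT IC50 under 100 μM in HK-2/HepaRG co-culture counted as toxic. Compounds flagged when either approach was positive.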

The test system of series [6] is HK-2 cells. The series is described as follows: MTT cytotoxicity on HK-2 cells in single culture. Format: cell-based. The conditions noted are these: Homo sapiens, HK-2, 24 h, read-out: IC50 HK-2 Single culture. In outline: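 HK-2 cells (passages 10–15) in RPMI-1640 with 10% FBS at 37 °C, 5% CO2, cultured alone and exposed 24 h to a range of test compound concentrations, DMSO ≤0.5% final; vehicle control 0.5% DMSO. Viability by MTT; IC50 from nonlinear regression.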

Where [7] appears, read: read-out: Renal cytotoxicity IC50 HK-2 24 h, 24 h.
[8] abbreviates: read-out: Renal cytotoxicity IC50 HK-2 48 h, 48 h.
Setting [9] is: read-out: Hepatic cytotoxicity IC50 HepaRG 24 h, 24 h.
Where [10] appears, read: read-out: Hepatic cytotoxicity IC50 HepaRG 48 h, 48 h.

Broadly, the IC50 is the concentration that inhibits the measured activity by half. Usually viability stands for a read-out of living cells in per cent, often relative to untreated cells.

For `Cc1cc2c(c(O)c1O)C(=O)c1c(O)cc(O)cc1C2=O` [No. 13, Alaternin (quinone)], the IC50 with HK-2 cells [1] (setting [7]), in the series with HK-2 cells [1] (setting [8]), with HepaRG cells (setting [9]) and in the series with HepaRG cells (setting [10]) was more than 500 µM throughout.
Consider `O=C(O)c1cc(O)c2c(c1)C(=O)c1cccc(O[C@@H]3O[C@H](CO)[C@@H](O)[C@H](O)[C@H]3O)c1C2=O` [No. 15, Rhein-8-O-β-D-glucoside], for which the IC50 with HK-2 cells [1] (setting [7]) was more than 500 µM; in the series with HK-2 cells [1] (setting [8]) it was 108 µM; with HepaRG cells (setting [9]) it was more than 500 µM; in the series with HepaRG cells (setting [10]) it was 208 µM.
In the case of `COc1cc(O)c2c(c1)C(=O)c1cc(C)cc(O)c1C2=O` [No. 12, Physcion], in series [2], the half-inhibitory concentration (IC50) at 24 h was more than 500 µM and the IC50 at 48 h is 196 µM. Also, in series [3], the IC50 at 24 h is more than 500 µM and inhibition was half-maximal at 73.6 µM (IC50 at 48 h).
For the molecule `COc1ccc2c(c1OC)C(=O)c1c(cc(C)c(O)c1OC)C2=O` [No. 4, 1,7,8-methoxyl-2-hydroxyl-3-methyl-anthraquinone], the IC50 is 332 µM in the series with HK-2 cells [1] (setting [7]), 37.5 µM in the series on HK-2 cells [1] (setting [8]), 420 µM in the series with HepaRG cells (setting [9]) and 192 µM with HepaRG cells (setting [10]).
Turning to `O=C1c2cccc(O)c2C(=O)c2c(O)cc(CO)cc21` [No. 10, Aloe-emodin], the “nephrotoxicity in vivo (in words)” value in series [4] is “nephrotoxic”. In addition, in series [2], the IC50 at 24 h was more than 500 µM and the IC50 at 48 h worked out at 134 µM. In the series on HepaRG cells, the “effect on viability of HepaRG cells (in words)” value is “decreased the viability of HepaRG cells”. In series [3], this molecule showed an IC50 at 24 h of more than 500 µM and an IC50 at 48 h of 96.2 µM.
`O=C(O)c1cc(O)c2c(c1)C(=O)c1cccc(O)c1C2=O` [No. 11, Rhein]: the “effect on viability of HK-2 cells (in words)” value in the series with HK-2 cells [1] (per Table 3) is reported as “reduced the viability of HK-2 cells”. In series [2], this molecule had an IC50 at 24 h of 229 µM and a half-maximal inhibitory concentration (IC50) at 48 h of 44.1 µM. In addition, in the series with HepaRG cells, the “effect on viability of HepaRG cells (in words)” value was “decreased the viability of HepaRG cells”. In series [3], inhibition was half-maximal at 307 µM (IC50 at 24 h) and inhibition was half-maximal at 36.1 µM (IC50 at 48 h). Also, in series [5], the “both hepatotoxicity and nephrotoxicity (in words)” value was “both hepatotoxicity and nephrotoxicity”.
Regarding `COc1c(O)c(C)cc2c1C(=O)c1c(ccc(O)c1O)C2=O` [No. 7, 1,2,7-trihydroxy-8-methoxy-6-methyl-9,10-anthraquinone], the IC50 at 24 h in series [2] and in series [3] was more than 500 µM throughout. The figures for the 50% inhibitory concentration (IC50) at 48 h in series [2] and in series [3] were more than 500 µM and 44.2 µM, respectively.
In series [2], `Cc1cc(O)c2c(c1)C(=O)c1cc(O)cc(O)c1C2=O` [No. 8, Emodin] had an IC50 at 24 h of 89 µM and an IC50 at 48 h of 122 µM. The “effect on viability of HepaRG cells (in words)” value in the series with HepaRG cells was “decreased the viability of HepaRG cells”. In addition, in series [3], the IC50 at 24 h was 125 µM and the IC50 at 48 h was determined as 31.9 µM. Further, the “both hepatotoxicity and nephrotoxicity (in words)” value in series [5] was “both hepatotoxicity and nephrotoxicity”. In the series on HK-2 cells [6], the IC50 came out at 140 µM.
In series [2], `Cc1cc(O)c2c(c1)C(=O)c1cccc(O)c1C2=O` [No. 9, Chrysophanol] registered an IC50 at 24 h of more than 500 µM and a concentration for half-maximal inhibition (IC50) at 48 h of 93.9 µM. Further, in series [3], the IC50 at 24 h was more than 500 µM and 170 µM corresponded to half-maximal inhibition (IC50 at 48 h).
As to `CC(=O)c1c(C)cc2cc(O)cc(O[C@@H]3O[C@H](CO)[C@@H](O)[C@H](O)[C@H]3O)c2c1O` [No. 25, 6-Hydroxymusizin-8-O-β-D-glucopyranoside], the concentration for half-maximal inhibition (IC50) was more than 500 µM in the series on HK-2 cells [1] (setting [7]), more than 500 µM in the series on HK-2 cells [1] (setting [8]), more than 500 µM in the series with HepaRG cells (setting [9]) and 317 µM in the series with HepaRG cells (setting [10]).
As to `COc1c(O[C@@H]2O[C@H](CO)[C@@H](O)[C@H](O)[C@H]2O)cc2c(c1O)C(=O)c1c(cc(C)c(O)c1OC)C2=O` [No. 20, Glucoaurantio-obtusin], the 50% inhibitory concentration (IC50) in the series with HK-2 cells [1] (setting [7]) is more than 500 µM; in the series with HepaRG cells (setting [9]), 154 µM.
Take `COc1c(O[C@@H]2O[C@H](CO)[C@@H](O)[C@H](O)[C@H]2O)c(C)cc2c1C(=O)c1c(O)cccc1C2=O` [No. 16, Obtusifoline-2-O-β-D-glucoside]: the half-maximal inhibitory concentration (IC50) in the series on HK-2 cells [1] (setting [7]) was found to be 270 µM; in the series on HK-2 cells [1] (setting [8]), 251 µM; in the series on HepaRG cells (setting [9]), 108 µM; in the series with HepaRG cells (setting [10]) it was 98.5 µM.
For the molecule `COc1c(O)cc2c(c1O)C(=O)c1c(cc(C)c(O)c1OC)C2=O` [No. 5, Aurantio-obtusin], the values for the IC50 at 24 h in series [2] and in series [3] were more than 500 µM and 333 µM, respectively. Also, the half-maximal inhibitory concentration (IC50) at 48 h in series [2] was 117 µM; in series [3], 75.5 µM. Also, the “effect on viability of HepaRG cells (in words)” value in the series with HepaRG cells is “decreased the viability of HepaRG cells”.
For `COc1cc2c(c(OC)c1OC)C(=O)c1c(cc(C)c(O)c1OC)C2=O` [No. 1, Chryso-obtusin], in series [2], the half-maximal inhibitory concentration (IC50) at 24 h came out at 53 µM and the midpoint of inhibition, the IC50 at 48 h, lay at 33.6 µM. In series [3], this molecule displayed an IC50 at 24 h of 71.9 µM and a 50% inhibitory concentration (IC50) at 48 h of 388 µM.
The corresponding values for `COc1c(O)c(C)cc2c1C(=O)c1c(cc(O)c(O)c1O)C2=O` [No. 6, 1,2,3,7-tetrahydroxy-8-methoxy-6-methyl-anthraquinone] are more than 500 µM, 283 µM, more than 500 µM and 209 µM.
Regarding `COc1cc2c(c(O)c1OC)C(=O)c1c(cc(C)c(O)c1OC)C2=O` [No. 2, Obtusin], the concentration for half-maximal inhibition (IC50) with HK-2 cells [1] (setting [7]) was found to be 50.5 µM; in the series with HK-2 cells [1] (setting [8]) it was 57.8 µM; in the series on HepaRG cells (setting [9]), 298 µM; in the series with HepaRG cells (setting [10]), 81.2 µM. For the same molecule, the “both hepatotoxicity and nephrotoxicity (in words)” value in series [5] is “both hepatotoxicity and nephrotoxicity”.
Consider “2-O-β-D-Glucoside-9-dehydroxyeurotinone [No. 22]”, for which the IC50 in the series with HK-2 cells [1] (setting [7]), with HK-2 cells [1] (setting [8]), in the series with HepaRG cells (setting [9]) and in the series with HepaRG cells (setting [10]) was more than 500 µM each time.
In series [2], `O=C1c2ccccc2C(=O)c2ccccc21` [No. 17, 9,10-Anthracenedione] came in with an IC50 at 24 h of more than 500 µM and an IC50 at 48 h of 138 µM. In series [3], this molecule gave an IC50 at 24 h of 93.4 µM and a 50% inhibitory concentration (IC50) at 48 h of 84.4 µM.
`CC(=O)OC[C@H]1O[C@@H](Oc2cc(O)cc3cc4oc(C)cc(=O)c4c(O)c23)[C@H](O)[C@@H](O)[C@@H]1O` [No. 24, Nor-rubrofusarin-6-O-β-D-(6’-O-acetyl)glucopyranoside]: the IC50 in the series on HK-2 cells [1] (setting [7]) was more than 500 µM; in the series with HK-2 cells [1] (setting [8]), more than 500 µM; with HepaRG cells (setting [9]), more than 500 µM; in the series with HepaRG cells (setting [10]), 226 µM.
In series [2] (HK-2 cells co-cultured with HepaRG cells in IdMOC plates), `CC(C)[C@]12O[C@H]1[C@@H]1O[C@]13[C@]1(O[C@H]1C[C@H]1C4=C(CC[C@@]13C)C(=O)OC4)[C@@H]2O` [Triptolide, reference compound] returned a viability at 10 μmol/L of 43.6 ± 2.26%. In series [3] (HepaRG cells co-cultured with HK-2 cells in IdMOC plates), this molecule came in with a viability at 25 μmol/L of 50.5 ± 5.68%.
`COc1cc2c(c(O)c1OC)C(=O)c1c(cc(C)c(O[C@@H]3O[C@H](CO)[C@@H](O)[C@H](O)[C@H]3O)c1OC)C2=O` [No. 18, Gluco-obtusin]: the IC50 with HK-2 cells [1] (setting [7]) is 255 µM; with HK-2 cells [1] (setting [8]) it was more than 500 µM; with HepaRG cells (setting [9]), 178 µM; in the series on HepaRG cells (setting [10]) it was 125 µM.
`COc1c(O)c(C)cc2c1C(=O)c1c(O)cccc1C2=O` [No. 3, Obtusifoline]: in series [2], inhibition was half-maximal at 310 µM (IC50 at 24 h) and the midpoint of inhibition, the IC50 at 48 h, lay at 389 µM. In series [3], this molecule yielded a half-maximal inhibitory concentration (IC50) at 24 h of 117 µM and a concentration for half-maximal inhibition (IC50) at 48 h of 35 µM.
Take 9-Dehydroxyeurotinone (EDG) [No. 21]: the half-maximal inhibitory concentration (IC50) in the series with HK-2 cells [1] (setting [7]) came out at 380 µM; with HK-2 cells [1] (setting [8]) it was 111 µM; in the series on HepaRG cells (setting [9]), 448 µM; in the series on HepaRG cells (setting [10]) it was 331 µM.
